Data: ChEMBL document CHEMBL2069295, “Discovery of 6-substituted 4-anilinoquinazolines with dioxygenated rings as novel EGFR tyrosine kinase inhibitors” (Bioorg Med Chem Lett, 2012)
≈ marks a conversion by molar mass, not a printed value. Calls of active or inactive are those of the source. No cut-off for these calls is given here.

Key:
B16-F10 [1] = test: cells; conditions: Mus musculus
MCF7 [2] = test: cells; conditions: Homo sapiens
[3] = molecular target: Vascular endothelial growth factor receptor 2 (Homo sapiens, UniProt P35968); test: Inhibition of VEGFR2 using ATP incubated for 30 mins prior to ATP addition measured after 60 mins by fluorimetry
[4] = molecular target: Receptor tyrosine-protein kinase erbB-2 (Homo sapiens, UniProt P04626); test: Inhibition of recombinant HER2 expressed in baculovirus infected Sf9 cells using [32P]ATP incubated for 30 mins prior to ATP addition measured after 20 mins by liquid scintillation counting
[5] = molecular target: T1, Epidermal growth factor receptor (Homo sapiens, UniProt P00533); test: Inhibition of EGFR in human A431 cell lysate using tyrosine/glutamic acid polymer as substrate by ELISA; parameters: species or system A-431
A-431 = test: Antiproliferative activity against human A431 cells after 24 to 48 hrs by WST1 assay; type: functional, cell-based
A549 [6] = test: Antiproliferative activity against human A549 cells after 24 to 48 hrs by WST1 assay; type: functional, cell-based
MCF7 [7] = test: Growth inhibition of human MCF7 cells at 10 ug/mL after 24 to 48 hrs by WST1 assay; type: functional; conditions: read-out: GI
Outline: (§1)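 Single-concentration growth inhibition at 10 µg/mL, the top concentration used because higher levels precipitated in culture medium. Three separate experiments, each in triplicate.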

[8] = molecular target: T1, Epidermal growth factor receptor; test: Inhibition of EGFR in human A431 cells assessed as inhibition of EGF-stimulated autophosphorylation at 100 nM incubated for 1 hr prior to EGF-induction measured after 15 mins by Western blot analysis; type: cell-based; conditions: A-431
Outline: (§2)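 A431 cells were incubated […] with compound at 10 or 100 nM, then stimulated with EGF. Whole-cell lysates were Western blotted with an anti-phosphotyrosine antibody to detect EGFR autophosphorylation.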

[9] = molecular target: T1, Epidermal growth factor receptor; test: Inhibition of EGFR in human A431 cells assessed as inhibition of EGF-stimulated autophosphorylation at 10 nM incubated for 1 hr prior to EGF-induction measured after 15 mins by Western blot analysis; type: cell-based; conditions: A-431
Outline: as §2

B16-F10 [10] = test: Growth inhibition of mouse B16F10 cells at 10 ug/mL after 24 to 48 hrs by WST1 assay; type: functional; conditions: read-out: GI
Outline: as §1

A549 [11] = test: Growth inhibition of human A549 cells at 10 ug/mL after 24 to 48 hrs by WST1 assay; type: functional; conditions: read-out: GI
Outline: as §1

Chain of Vascular endothelial growth factor receptor 2 (P35968 whole entry): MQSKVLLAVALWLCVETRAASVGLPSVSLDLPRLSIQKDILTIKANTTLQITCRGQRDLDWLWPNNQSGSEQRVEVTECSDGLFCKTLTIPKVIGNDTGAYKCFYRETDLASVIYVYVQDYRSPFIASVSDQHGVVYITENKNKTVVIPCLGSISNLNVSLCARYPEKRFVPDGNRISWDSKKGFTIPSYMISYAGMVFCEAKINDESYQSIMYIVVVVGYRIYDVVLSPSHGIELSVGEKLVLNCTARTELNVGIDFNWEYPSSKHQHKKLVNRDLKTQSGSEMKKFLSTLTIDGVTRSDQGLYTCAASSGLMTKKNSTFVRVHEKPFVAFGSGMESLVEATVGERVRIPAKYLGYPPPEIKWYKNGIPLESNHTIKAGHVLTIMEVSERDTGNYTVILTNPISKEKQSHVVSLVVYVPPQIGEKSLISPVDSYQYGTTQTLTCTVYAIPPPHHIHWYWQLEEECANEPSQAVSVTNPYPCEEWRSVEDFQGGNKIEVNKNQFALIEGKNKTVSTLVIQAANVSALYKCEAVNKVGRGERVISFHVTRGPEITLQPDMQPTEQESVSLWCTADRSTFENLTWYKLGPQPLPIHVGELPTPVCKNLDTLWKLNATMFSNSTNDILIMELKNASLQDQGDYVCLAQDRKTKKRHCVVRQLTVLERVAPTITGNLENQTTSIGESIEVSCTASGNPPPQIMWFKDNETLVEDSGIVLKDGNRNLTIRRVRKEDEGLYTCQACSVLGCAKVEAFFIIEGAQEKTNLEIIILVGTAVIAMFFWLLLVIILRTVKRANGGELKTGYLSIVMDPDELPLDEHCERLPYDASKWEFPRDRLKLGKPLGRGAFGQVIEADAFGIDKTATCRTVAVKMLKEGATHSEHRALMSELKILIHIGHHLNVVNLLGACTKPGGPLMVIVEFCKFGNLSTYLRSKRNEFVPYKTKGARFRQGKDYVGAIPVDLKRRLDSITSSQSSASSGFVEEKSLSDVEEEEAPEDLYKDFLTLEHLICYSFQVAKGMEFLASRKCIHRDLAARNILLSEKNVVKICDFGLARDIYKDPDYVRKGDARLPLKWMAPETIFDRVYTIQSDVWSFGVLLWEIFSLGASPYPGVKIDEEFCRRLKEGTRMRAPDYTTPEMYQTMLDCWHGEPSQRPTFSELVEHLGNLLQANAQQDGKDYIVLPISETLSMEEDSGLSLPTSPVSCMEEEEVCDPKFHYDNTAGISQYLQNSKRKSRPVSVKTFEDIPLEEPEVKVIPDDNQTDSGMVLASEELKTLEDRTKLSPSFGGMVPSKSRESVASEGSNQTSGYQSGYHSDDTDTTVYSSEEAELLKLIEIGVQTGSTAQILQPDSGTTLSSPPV
Chain of Receptor tyrosine-protein kinase erbB-2 (P04626 whole entry): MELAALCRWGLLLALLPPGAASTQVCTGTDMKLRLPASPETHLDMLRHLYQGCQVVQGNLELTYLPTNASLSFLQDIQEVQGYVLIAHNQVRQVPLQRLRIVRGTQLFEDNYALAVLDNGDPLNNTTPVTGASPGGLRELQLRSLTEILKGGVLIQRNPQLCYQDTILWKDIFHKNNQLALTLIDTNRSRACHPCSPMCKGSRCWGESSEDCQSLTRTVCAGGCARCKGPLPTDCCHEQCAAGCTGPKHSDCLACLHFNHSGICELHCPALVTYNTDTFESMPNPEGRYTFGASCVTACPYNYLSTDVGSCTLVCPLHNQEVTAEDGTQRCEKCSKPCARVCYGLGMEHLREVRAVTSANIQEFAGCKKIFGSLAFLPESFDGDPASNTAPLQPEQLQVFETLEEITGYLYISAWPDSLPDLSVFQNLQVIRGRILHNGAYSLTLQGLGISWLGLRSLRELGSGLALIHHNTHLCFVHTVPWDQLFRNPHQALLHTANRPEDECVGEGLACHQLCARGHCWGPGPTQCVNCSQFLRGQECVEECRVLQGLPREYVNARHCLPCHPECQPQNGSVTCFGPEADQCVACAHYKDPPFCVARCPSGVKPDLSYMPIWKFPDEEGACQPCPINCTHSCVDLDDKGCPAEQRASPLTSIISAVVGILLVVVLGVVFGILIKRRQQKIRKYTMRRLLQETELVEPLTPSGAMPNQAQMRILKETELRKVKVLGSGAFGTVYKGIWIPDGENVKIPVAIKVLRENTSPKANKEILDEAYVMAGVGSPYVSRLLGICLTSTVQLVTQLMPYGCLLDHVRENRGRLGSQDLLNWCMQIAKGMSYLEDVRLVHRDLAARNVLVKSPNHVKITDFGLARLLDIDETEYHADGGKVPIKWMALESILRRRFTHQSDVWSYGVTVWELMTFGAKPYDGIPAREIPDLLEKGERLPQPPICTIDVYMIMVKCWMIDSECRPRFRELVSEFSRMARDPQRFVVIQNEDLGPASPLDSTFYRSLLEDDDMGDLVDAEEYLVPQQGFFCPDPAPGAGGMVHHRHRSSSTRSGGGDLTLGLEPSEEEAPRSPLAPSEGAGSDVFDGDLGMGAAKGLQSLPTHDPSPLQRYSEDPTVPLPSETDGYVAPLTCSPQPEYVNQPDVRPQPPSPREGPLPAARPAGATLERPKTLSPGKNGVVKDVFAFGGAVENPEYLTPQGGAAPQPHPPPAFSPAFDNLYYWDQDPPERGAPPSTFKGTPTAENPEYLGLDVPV
T1 sequence (P00533 whole entry): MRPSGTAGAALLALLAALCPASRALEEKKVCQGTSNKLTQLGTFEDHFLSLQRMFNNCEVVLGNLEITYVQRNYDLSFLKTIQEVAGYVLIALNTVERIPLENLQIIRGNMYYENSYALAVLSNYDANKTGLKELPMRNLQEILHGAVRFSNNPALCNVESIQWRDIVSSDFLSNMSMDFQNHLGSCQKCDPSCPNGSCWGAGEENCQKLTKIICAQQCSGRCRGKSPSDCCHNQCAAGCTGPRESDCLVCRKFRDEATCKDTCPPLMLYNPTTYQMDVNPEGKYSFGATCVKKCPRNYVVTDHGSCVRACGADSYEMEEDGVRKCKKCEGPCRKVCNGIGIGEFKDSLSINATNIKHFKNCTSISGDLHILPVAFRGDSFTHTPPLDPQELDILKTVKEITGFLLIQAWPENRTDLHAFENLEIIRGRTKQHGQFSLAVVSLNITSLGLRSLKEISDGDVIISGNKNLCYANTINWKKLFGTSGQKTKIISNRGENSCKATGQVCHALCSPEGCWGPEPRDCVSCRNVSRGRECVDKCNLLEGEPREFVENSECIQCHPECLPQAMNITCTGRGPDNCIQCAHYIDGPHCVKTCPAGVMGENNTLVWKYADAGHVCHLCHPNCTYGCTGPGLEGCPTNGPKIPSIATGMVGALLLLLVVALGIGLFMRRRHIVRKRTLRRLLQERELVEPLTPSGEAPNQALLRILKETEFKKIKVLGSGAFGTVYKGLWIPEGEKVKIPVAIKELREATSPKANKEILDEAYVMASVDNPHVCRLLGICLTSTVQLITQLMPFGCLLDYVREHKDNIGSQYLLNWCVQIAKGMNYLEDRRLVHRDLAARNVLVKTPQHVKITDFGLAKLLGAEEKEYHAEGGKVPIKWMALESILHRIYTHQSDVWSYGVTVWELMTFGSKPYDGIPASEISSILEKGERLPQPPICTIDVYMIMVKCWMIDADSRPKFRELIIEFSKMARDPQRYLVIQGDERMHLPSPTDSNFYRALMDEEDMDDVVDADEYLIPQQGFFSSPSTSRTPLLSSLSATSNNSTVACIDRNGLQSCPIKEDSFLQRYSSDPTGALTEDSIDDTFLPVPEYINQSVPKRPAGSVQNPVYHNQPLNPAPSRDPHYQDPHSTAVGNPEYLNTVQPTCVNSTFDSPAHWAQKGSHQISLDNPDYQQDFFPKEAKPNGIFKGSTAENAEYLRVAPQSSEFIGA

Structure (SMILES)	IC50 (B16-F10 [1]) [µg/mL]	IC50 (MCF7 [2]) [µg/mL]	IC50 [3] [nM]	IC50 [4] [nM]	IC50 [5] [nM]	IC50 (A-431) [µg/mL]	IC50 (A549 [6]) [µg/mL]	inhibition of growth at 10 µg/mL (MCF7 [7]) [%]	inhibition [8]	inhibition [9]	inhibition of growth at 10 µg/mL (B16-F10 [10]) [%]	inhibition of growth at 10 µg/mL (A549 [11]) [%]
Clc1cccc(Nc2ncnc3ccc(NCc4ccc5c(c4)OCCO5)cc23)c1	16.3 (≈ 39 µM)	23.1 (≈ 55.3 µM)										
Clc1cccc(Nc2ncnc3ccc(NCc4ccc5c(c4)OCO5)cc23)c1		7.36 (≈ 18.2 µM)	> 10000	6500								
Clc1cccc(Nc2ncnc3ccc(NCc4ccc5c(c4)OCCCCO5)cc23)c1	17.5 (≈ 39.1 µM)	21.3 (≈ 47.7 µM)	> 10000	> 10000	920	13.3 (≈ 29.8 µM)	44.8 (≈ 100 µM)					
O=C(Nc1ccc2ncnc(Nc3cccc(Br)c3)c2c1)C1COc2ccccc2O1 (stereo unspecified)	50.1 (≈ 105 µM)	> 100			3680	42.9 (≈ 89.9 µM)	73.8 (≈ 155 µM)	< 50	Active			
Brc1cccc(Nc2ncnc3ccc(NCc4ccc5c(c4)OCCO5)cc23)c1	12 (≈ 25.9 µM)	10.7 (≈ 23.1 µM)			1020	12.5 (≈ 27.1 µM)	58.3 (≈ 126 µM)					
Brc1cccc(Nc2ncnc3ccc(NCc4ccc5c(c4)OCCCO5)cc23)c1	1.99 (≈ 4.17 µM)	5.02 (≈ 10.5 µM)	> 10000	4800	98	2.77 (≈ 5.8 µM)	15.5 (≈ 32.5 µM)		Active	Active		
Brc1cccc(Nc2ncnc3ccc(NCc4ccc5c(c4)OCCCCO5)cc23)c1	20.6 (≈ 42 µM)	32.1 (≈ 65.2 µM)			1140	15 (≈ 30.6 µM)	> 100					
O=C(Nc1ccc2ncnc(Nc3cccc(Cl)c3)c2c1)C1COc2ccccc2O1 (stereo unspecified)	> 100	52.2 (≈ 121 µM)			2750	19.9 (≈ 45.9 µM)	61.2 (≈ 141 µM)				< 50	
Brc1cccc(Nc2ncnc3ccc(NCc4ccc5c(c4)OCO5)cc23)c1	3.62 (≈ 8.06 µM)	14.5 (≈ 32.2 µM)			630	6.82 (≈ 15.2 µM)	68.7 (≈ 153 µM)					
O=C(Nc1ccc2ncnc(Nc3cccc(Cl)c3)c2c1)c1cccc2c1OCCO2	9.86 (≈ 22.8 µM)	> 100			1290	46.6 (≈ 108 µM)	> 100	< 50				< 50
O=C(Nc1ccc2ncnc(Nc3cccc(Br)c3)c2c1)c1cccc2c1OCCO2	> 100	59.5 (≈ 125 µM)			1630	20.3 (≈ 42.6 µM)	84 (≈ 176 µM)				< 50	
Clc1cccc(Nc2ncnc3ccc(NCc4ccc5c(c4)OCCCO5)cc23)c1	2.14 (≈ 4.94 µM)	4.28 (≈ 9.89 µM)			216	2.59 (≈ 5.98 µM)	31 (≈ 71.7 µM)		Active			
COc1cc2ncnc(Nc3cccc(Br)c3)c2cc1OC		3.21 (≈ 8.91 µM)				2.26 (≈ 6.27 µM)	8.13 (≈ 22.6 µM)					
